Source: ChEMBL document CHEMBL1137742, “Facile synthesis of bis(4,5-dihydro-1H-pyrazole-1-carboxamides) and their thio-analogues of potential PGE(2) inhibitory properties” (Eur J Med Chem, 2009)

How the values were obtained:
[1] = test system: Rattus norvegicus; experiment: Antiinflammatory activity in Wister albino rat assessed as inhibition of carrageenan-induced paw edema volume at 50 mg/kg, ip administered 1 hr before carrageenan challenge measured after 4 hrs; type: functional; conditions: route intraperitoneal
Procedure, shortened: (§1)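 Wistar albino rats of either sex (pregnant females excluded), 160–190 g, 6 per group. Dosed i.p. in DMSO 1 h before 0.1 ml of 1% carrageenan in saline was injected subcutaneously into the right hind paw; DMSO-only controls. Paw volume was read by plethysmometer at 4 h against the initial volume to give oedema volume and % inhibition of oedema.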

[2] = test system: Rattus norvegicus; experiment: Antiinflammatory activity in Wister albino rat assessed as inhibition of carrageenan-induced paw edema volume at 50 mg/kg, ip administered 1 hr before carrageenan challenge measured after 4 hrs relative to indomethacin; type: functional; set-up: scale not given: the % may be the effect or the level left; conditions: route intraperitoneal; procedure, shortened: as §1
[3] = test system: Rattus norvegicus; experiment: Antiinflammatory activity in ip dosed Wister albino rat assessed as inhibition of carrageenan-induced paw edema volume administered 1 hr before carrageenan challenge measured after 4 hrs; type: functional; procedure, shortened: as §1
[4] = test system: Rattus norvegicus; experiment: Antiinflammatory activity in Wister albino rat assessed as inhibition of carrageenan-induced paw edema volume at 20 mg/kg, ip administered 1 hr before carrageenan challenge measured after 4 hrs; type: functional; conditions: route intraperitoneal; procedure, shortened: as §1
[5] = test system: Rattus norvegicus; experiment: Antiinflammatory activity in Wister albino rat assessed as inhibition of carrageenan-induced paw edema volume at 10 mg/kg, ip administered 1 hr before carrageenan challenge measured after 4 hrs; type: functional; conditions: route intraperitoneal; procedure, shortened: as §1
[6] = test system: Rattus norvegicus; experiment: Antiinflammatory activity against carrageenan-induced inflammation in albino rat 6-day-old air pouch model assessed as inhibition of PGE2 level at 50 mg/kg, po administered prior to carrageenan challenge measured after 6 hrs; type: functional
Procedure, shortened: (§2)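 Male albino rats, 200–250 g, 6 per group. Air pouch raised by subcutaneous dorsal air: 20 ml on day 1, 10 ml two days later, 10 ml on day 5. On day 6, oral dosing in saline with a few drops of Tween 80, then 2 ml of 1% carrageenan in saline into the pouch. Exudate was aspirated 6 h later under ether, frozen at −20 °C, and PGE2 measured by ELISA (pg/ml).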

[7] = test system: Rattus norvegicus; experiment: Gastrointestinal toxicity in fasted albino rat assessed ulcer index at 50 mg/kg, po administered for 3 days measured after 1 hr of last dose; type: organism-based; set-up: dose 50 mg/kg, route oral; conditions: in vivo
Procedure, shortened: (§3)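 Albino rats of either sex (pregnant excluded), 130–150 g, 6 per group, fasted 18 h. Dosed orally for 3 consecutive days in saline with a few drops of Tween 80. Killed 1 h after the last dose; stomach opened along the greater curvature, rinsed, and mucosa examined at 10× for lesions. Ulcer index computed from % incidence/10, mean ulcer number and severity.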

[8] = test system: Rattus norvegicus; experiment: Antiinflammatory activity against carrageenan-induced inflammation in albino rat 6-day-old air pouch model assessed as inhibition of PGE2 level at 10 mg/kg, po administered prior to carrageenan challenge measured after 6 hrs; type: functional; procedure, shortened: as §2
[9] = test system: Rattus norvegicus; experiment: Gastrointestinal toxicity in fasted albino rat assessed ulcer index at 10 mg/kg, po administered for 3 days measured after 1 hr of last dose; type: organism-based; set-up: dose 10 mg/kg, route oral; conditions: in vivo; procedure, shortened: as §3

Row | Structure (SMILES) | inhibition in vivo at 50 mg/kg [1] [%] | Activity [2] [%] | ED50 [3] [mg/kg] | inhibition in vivo at 20 mg/kg [4] [%] | inhibition in vivo at 10 mg/kg [5] [%] | Activity [6] [pg/mL] | UI [7] | Activity [8] [pg/mL] | UI [9]
1 | NC(=O)N1N=C(c2ccccc2)CC1c1ccccc1OCCOc1ccccc1C1CC(c2ccccc2)=NN1C(N)=O (stereo not given) | 43.2 | 64 |  |  |  |  |  |  | 
2 | NC(=O)N1N=C(c2ccc(Cl)cc2)CC1c1ccccc1OCCOc1ccccc1C1CC(c2ccc(Cl)cc2)=NN1C(N)=O (stereo not given) | 45.3 | 67.1 |  |  |  |  |  |  | 
3 | NC(=S)N1N=C(c2cccs2)CC1c1ccccc1OCCOc1ccccc1C1CC(c2cccs2)=NN1C(N)=S (stereo not given) | 67.5 | 100 | 28.8 | 61.6 | 59.7 | 96.5 | 14.33 |  | 
4 | NC(=S)N1N=C(c2ccc(F)cc2)CC1c1ccccc1OCCOc1ccccc1C1CC(c2ccc(F)cc2)=NN1C(N)=S (stereo not given) | 48 | 71.1 | 40.8 | 43.2 | 40.9 | 114.67 | 11.51 |  | 
5 | Cc1ccc(C2=NN(C(N)=S)C(c3ccccc3OCCOc3ccccc3C3CC(c4ccc(C)cc4)=NN3C(N)=S)C2)cc1 (stereo not given) | 36.8 | 54.5 |  |  |  |  |  |  | 
6 | Cc1ccc(C2=NN(C(N)=O)C(c3ccccc3OCCOc3ccccc3C3CC(c4ccc(C)cc4)=NN3C(N)=O)C2)cc1 (stereo not given) | 22.7 | 33.6 |  |  |  |  |  |  | 
7 | NC(=S)N1N=C(c2ccccc2)CC1c1ccc(OCCOc2ccc(C3CC(c4ccccc4)=NN3C(N)=S)cc2)cc1 (stereo not given) | 83.5 | 123.7 | 23.1 | 79.5 | 74.4 | 83.33 | 18.5 |  | 
8 | COc1ccc2c(c1)c(CC(=O)O)c(C)n2C(=O)c1ccc(Cl)cc1 [INDOMETHACIN] |  |  |  |  | 67.5 |  |  | 98.33 | 13.49
9 | Cc1ccc(C2=NN(C(N)=S)C(c3ccc(OCCOc4ccc(C5CC(c6ccc(C)cc6)=NN5C(N)=S)cc4)cc3)C2)cc1 (stereo not given) | 34.7 | 51.4 |  |  |  |  |  |  | 
10 | NC(=O)N1N=C(c2ccc(F)cc2)CC1c1ccccc1OCCOc1ccccc1C1CC(c2ccc(F)cc2)=NN1C(N)=O (stereo not given) | 20.8 | 30.8 |  |  |  |  |  |  | 
11 | NC(=S)N1N=C(c2ccccc2)CC1c1ccccc1OCCOc1ccccc1C1CC(c2ccccc2)=NN1C(N)=S (stereo not given) | 24.5 | 36.3 |  |  |  |  |  |  | 
12 | NC(=S)N1N=C(c2ccc(Cl)cc2)CC1c1ccccc1OCCOc1ccccc1C1CC(c2ccc(Cl)cc2)=NN1C(N)=S (stereo not given) | 55.2 | 81.8 | 34.6 | 53.7 | 50.3 | 110.83 | 12.16 |  | 
